Format in all cases: cell-based
Test [1] deals with 92.1 cells (GNAQ Q209L mutation). The experiment in a line: Cell proliferation inhibition assay. The note with it: 72 h, read-out: Antiproliferation (IC50, μmol/L) 92.1. In a few lines: (§1)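 Uveal melanoma cells were grown in RPMI-1640 with 10% FBS at 37 °C, 5% CO2. They were resuspended at 3 × 10^3 cells/mL, seeded and left overnight. Cells were exposed to a concentration series of test compound for 72 h. CCK-8 was added for 2–4 h and absorbance read at 450 nm. IC50 values were fitted from the curves and reported as mean ± SEM, n = 3.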

The test system of a further test is Gαq/11. The experiment in a line: IP1 accumulation assay. The note with it: CHO-M1 cells, mean ± SEM (n = 3).
Test [2] has as its system MP41 cells (GNA11 Q209L mutation). The experiment in a line: Cell proliferation inhibition assay. The note with it: MP41, 72 h, read-out: Antiproliferation (IC50, μmol/L) MP41. In a few lines: as §1

SMILES strings stand for the structures.

Regarding `CC[C@H](C)[C@H](N)C(=O)N1CCn2cc(-c3ccccn3)nc2[C@@H]1CC1CCCCC1` [GQ220], the IC50 in test [1] and in test [2] was above 40 µmol/L throughout. Moreover, the “IP1 inhibition at 10 μmol/L” value with Gαq/11 was found to be 20.8 ± 1.1%.
For `CC[C@H](C)[C@H](N)C(=O)N1CCn2cc(-c3cccnc3)nc2[C@@H]1CC1CCCCC1` [GQ221], the IC50 in test [1] and in test [2] was above 40 µmol/L throughout. For the same molecule, the “IP1 inhibition at 10 μmol/L” value in the test with Gαq/11 is given as 20.0 ± 0.6%.
`CC[C@H](C)[C@H](N)C(=O)N1CCn2cc(-c3ccncc3)nc2[C@@H]1CC1CCCCC1` [GQ222]: the IC50 in test [1] and in test [2] was above 40 µmol/L in each case. Besides, the “IP1 inhibition at 10 μmol/L” value in the test with Gαq/11 was determined as 27.0 ± 5.2%.
On to `CC[C@H](C)[C@H](N)C(=O)N1CCn2cc(-c3ccco3)nc2[C@@H]1CC1CCCCC1` [GQ223], for which the IC50 in test [1] and in test [2] was above 40 µmol/L in each case. In addition, the “IP1 inhibition at 10 μmol/L” value in the test on Gαq/11 came to 16.6 ± 1.2%.
For the molecule `CC[C@H](C)[C@H](N)C(=O)N1CCn2cc(-c3ccoc3)nc2[C@@H]1CC1CCCCC1` [GQ224], the IC50 in test [1] and in test [2] was above 40 µmol/L each time. Moreover, the “IP1 inhibition at 10 μmol/L” value in the test with Gαq/11 is listed as 31.5 ± 6.0%.
Regarding `CC[C@H](C)[C@H](N)C(=O)N1CCn2cc(-c3cccs3)nc2[C@@H]1CC1CCCCC1` [GQ225], the figures for the IC50 in test [1] and in test [2] were 18.8 ± 1.7 µmol/L and 25.3 ± 0.9 µmol/L, respectively. Moreover, the “IP1 inhibition at 10 μmol/L” value with Gαq/11 is given as 28.7 ± 1.6%.
The matching figures for `CC[C@H](C)[C@H](N)C(=O)N1CCn2cc(-c3nccs3)nc2[C@@H]1CC1CCCCC1` [GQ226]: above 40 µmol/L, above 40 µmol/L and 29.5 ± 3.0%.
The matching figures for `CC[C@H](C)[C@H](N)C(=O)N1CCn2cc(C3CCCCC3)nc2[C@@H]1CC1CCCCC1` [GQ227]: 21.6 ± 0.6 µmol/L, 21.2 ± 0.5 µmol/L and 18.4 ± 0.9%.
The matching figures for `CC[C@H](C)[C@H](N)C(=O)N1CCn2cc(C3=CCCCC3)nc2[C@@H]1CC1CCCCC1` [GQ228]: 19 ± 0.6 µmol/L, 11 ± 0.1 µmol/L and 24.8 ± 1.5%.
On to `CC[C@H](C)[C@H](N)C(=O)N1CCn2cc(C3CCCC3)nc2[C@@H]1CC1CCCCC1` [GQ229], for which the IC50 in test [1] and in test [2] was above 40 µmol/L each time. Further, the “IP1 inhibition at 10 μmol/L” value in the test with Gαq/11 was 15.8 ± 1.8%.
On to `CC[C@H](C)[C@H](N)C(=O)N1CCn2cc(C3CCNCC3)nc2[C@@H]1CC1CCCCC1` [GQ230], for which the IC50 in test [1] and in test [2] was above 40 µmol/L in each case. The “IP1 inhibition at 10 μmol/L” value in the test on Gαq/11 is reported as 13.7 ± 0.6%.
On to `CC[C@H](C)[C@H](N)C(=O)N1CCn2cc(C3CCOCC3)nc2[C@@H]1CC1CCCCC1` [GQ231], for which the IC50 in test [1] and in test [2] was above 40 µmol/L in each case. Moreover, in the test with Gαq/11, the “IP1 inhibition at 10 μmol/L” value was 20.6 ± 2.1%.
As for `CC[C@H](C)[C@H](N)C(=O)N1CCn2cc(C3CCC(C)(C)CC3)nc2[C@@H]1CC1CCCCC1` [GQ232], the values for the IC50 in test [1] and in test [2] were 16.1 ± 1 µmol/L and 19.8 ± 0.1 µmol/L, respectively. Besides, the “IP1 inhibition at 10 μmol/L” value with Gαq/11 came out at 10.9 ± 0.7%.
As to `CC[C@H](C)[C@H](N)C(=O)N1CCn2cc(C3CCC(F)(F)CC3)nc2[C@@H]1CC1CCCCC1` [GQ233], the IC50 in test [1] and in test [2] was above 40 µmol/L each time. Also, the “IP1 inhibition at 10 μmol/L” value in the test with Gαq/11 is on record as 22.2 ± 1.9%.
`CC[C@H](C)[C@H](N)C(=O)N1CCn2cc(C(C)C)nc2[C@@H]1CC1CCCCC1` [GQ234]: the IC50 in test [1] and in test [2] was above 40 µmol/L in each case. In the test with Gαq/11, the “IP1 inhibition at 10 μmol/L” value is on record as 10.8 ± 1.4%.
`CCc1cn2c(n1)[C@H](CC1CCCCC1)N(C(=O)[C@@H](N)[C@@H](C)CC)CC2` [GQ235]: the IC50 in test [1] and in test [2] was above 40 µmol/L in each case. Also, the “IP1 inhibition at 10 μmol/L” value in the test on Gαq/11 is reported as 22.3 ± 1.3%.
Consider `CC[C@H](C)[C@H](N)CN1CCn2cc(-c3ccccc3)nc2[C@@H]1CC1CCCCC1` [GQ236], for which the figures for the IC50 in test [1] and in test [2] were 9.3 ± 0.5 µmol/L and 10.1 ± 0.2 µmol/L, respectively. The “IP1 inhibition at 10 μmol/L” value with Gαq/11 is recorded as 48.4 ± 2.4%.

The values are drawn from article PMC9366314 (Acta Pharmaceutica Sinica. B, 2022).
